Calls of active or inactive are those of the source. The calls are words filed in the database; no cut-off is given here.
How the values were obtained:
Mus musculus [1] = experiment: Antidiabetic activity in po dosed C57BL/6J mouse assessed as reduction in blood glucose level administered for 15 to 30 mins prior to glucose challenge measured up to 120 mins post dose by OGTT; type: functional, organism-based
Summary of the method: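 Fasted male C57BL/6J or ob/ob mice (8 weeks, n = 8/group) dosed orally in 0.5% methylcellulose 15 or 30 min before a 2 g/kg oral glucose load. Tail vein glucose measured by glucometer at −15 or −30, 0, 20, 40, 60, 90 and 120 min. Incremental glucose AUC0-120 min compared with vehicle. Mean ± SEM, Dunnett's test.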

Mus musculus [2] = experiment: Antidiabetic activity in C57BL/6J mouse assessed as increase in insulin secretion at 30 mg/kg, po measured up to 60 mins by ELISA; type: functional, organism-based
Summary of the method: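 Male C57BL/6J mice (8 weeks) fasted 2 h, then dosed orally at time 0 (n = 8/group). Tail vein insulin measured at 0, 30 and 60 min by ultra-sensitive mouse insulin ELISA. Mean ± SEM, Dunnett's test.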

Mus musculus [3] = experiment: Toxicity in C57BL/6J mouse assessed as hypoglycemia at 30 mg/kg, po measured up to 300 mins by glucometric method; type: organism-based; conditions: in vivo, 5 h
[4] = AUC (0 to 1.5 hrs) in C57BL/6J mouse liver at 10 mg/kg, po administered as single dose by LC/MS/MS analysis; type: ADME, organism-based; set-up: time < 1.5 hr, dose 10 mg/kg, route oral; conditions: in vivo
[5] = AUC (0 to 1.5 hrs) in C57BL/6J mouse plasma at 10 mg/kg, po administered as single dose by LC/MS/MS analysis; type: ADME, organism-based; set-up: time < 1.5 hr, dose 10 mg/kg, route oral
[6] = AUC (0 to 1.5 hrs) in C57BL/6J mouse plasma at 30 mg/kg, po administered as single dose by LC/MS/MS analysis; type: ADME, organism-based; set-up: dose 30 mg/kg, time < 1.5 hr, route oral
[7] = AUC (0 to 1.5 hrs) in C57BL/6J mouse plasma at 5 mg/kg, po administered as single dose by LC/MS/MS analysis; type: ADME, organism-based; set-up: time < 1.5 hr, dose 5 mg/kg, route oral
[8] = AUC (0 to 1.5 hrs) in C57BL/6J mouse liver at 30 mg/kg, po administered as single dose by LC/MS/MS analysis; type: ADME, organism-based; set-up: dose 30 mg/kg, time < 1.5 hr, route oral; conditions: in vivo
[9] = AUC (0 to 1.5 hrs) in C57BL/6J mouse liver at 5 mg/kg, po administered as single dose by LC/MS/MS analysis; type: ADME, organism-based; set-up: dose 5 mg/kg, time < 1.5 hr, route oral; conditions: in vivo
[10] = AUC (0 to 1.5 hrs) in C57BL/6J mouse pancreas at 10 mg/kg, po administered as single dose by LC/MS/MS analysis; type: ADME, organism-based; set-up: dose 10 mg/kg, time < 1.5 hr, route oral; conditions: in vivo
[11] = AUC (0 to 1.5 hrs) in C57BL/6J mouse pancreas at 30 mg/kg, po administered as single dose by LC/MS/MS analysis; type: ADME, organism-based; set-up: time < 1.5 hr, dose 30 mg/kg, route oral; conditions: in vivo
[12] = AUC (0 to 1.5 hrs) in C57BL/6J mouse pancreas at 5 mg/kg, po administered as single dose by LC/MS/MS analysis; type: ADME, organism-based; set-up: dose 5 mg/kg, time < 1.5 hr, route oral; conditions: in vivo
[13] = Ratio of AUC (0 to 1.5 hrs) in C57BL/6J mouse liver to plasma at 10 mg/kg, po administered as single dose by LC/MS/MS analysis; type: ADME, organism-based; conditions: liver and plasma, read-out: Ratio AUC
[14] = Ratio of AUC (0 to 1.5 hrs) in C57BL/6J mouse liver to plasma at 30 mg/kg, po administered as single dose by LC/MS/MS analysis; type: ADME, organism-based; conditions: liver and plasma, read-out: Ratio AUC
[15] = Ratio of AUC (0 to 1.5 hrs) in C57BL/6J mouse liver to plasma in C57BL/6J mouse at 5 mg/kg, po administered as single dose by LC/MS/MS analysis; type: ADME, organism-based; conditions: liver and plasma, read-out: Ratio AUC
[16] = Ratio of AUC (0 to 1.5 hrs) in C57BL/6J mouse pancreas to plasma at 10 mg/kg, po administered as single dose by LC/MS/MS analysis; type: ADME, organism-based; conditions: pancreas and plasma, read-out: Ratio AUC
[17] = Ratio of AUC (0 to 1.5 hrs) in C57BL/6J mouse pancreas to plasma at 30 mg/kg, po administered as single dose by LC/MS/MS analysis; type: ADME, organism-based; conditions: pancreas and plasma, read-out: Ratio AUC
[18] = Ratio of AUC (0 to 1.5 hrs) in C57BL/6J mouse pancreas to plasma at 5 mg/kg, po administered as single dose by LC/MS/MS analysis; type: ADME, organism-based; conditions: pancreas and plasma, read-out: Ratio AUC
[19] = Ratio of AUC (0 to 1.5 hrs) in C57BL/6J mouse liver to pancreas at 10 mg/kg, po administered as single dose by LC/MS/MS analysis; type: ADME, organism-based; conditions: in vivo
[20] = Ratio of AUC (0 to 1.5 hrs) in C57BL/6J mouse liver to pancreas at 30 mg/kg, po administered as single dose by LC/MS/MS analysis; type: ADME, organism-based; conditions: in vivo
[21] = Ratio of AUC (0 to 1.5 hrs) in C57BL/6J mouse liver to pancreas at 5 mg/kg, po administered as single dose by LC/MS/MS analysis; type: ADME, organism-based; conditions: in vivo

AUC [4]: 3230 ng·h/g
AUC(0-t) at 1.5 h [5]: 574 ng·h/mL
AUC(0-t) at 1.5 h [6]: 2330 ng·h/mL
AUC(0-t) at 1.5 h [7]: 351 ng·h/mL
AUC [8]: 15700 ng·h/g
AUC [9]: 1470 ng·h/g
AUC [10]: 1020 ng·h/g
AUC [11]: 5030 ng·h/g
AUC [12]: 505 ng·h/g
Kp [13]: 5.6
Kp [14]: 6.8
Kp [15]: 4.2
Kp [16]: 1.8
Kp [17]: 2.2
Kp [18]: 1.4
Ratio AUC [19]: 3.2
Ratio AUC [20]: 3.1
Ratio AUC [21]: 2.9
Compound: CS(=O)(=O)c1ccc([C@@H](C[C@H]2CCC(=O)C2)C(=O)Nc2cnccn2)cc1Cl [PIRAGLIATIN]
Activity (Mus musculus [1]): Dose-dependent effect
Activity (Mus musculus [2]): Active
Activity (Mus musculus [3]): Toxic
